From PubChem BioAssay AID588556 (Sanford-Burnham Center for Chemical Genomics, 2011) come the findings set out here.

This assay relates to CHO-CHOP cells viability, ATPLite luminescence, 24 h. As to the kind of experiment: CHO-CHOP cell viability loss – 24 h exposure, ATPLite luminescence, cytotoxicity control for UPR apoptotic arm activator project, SAR follow-up (AID 588556). The method, boiled down:
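Material – CHO-CHOP cells · Quantity – 500 cells per well · Buffer or medium – Serum-supplemented F12 medium · Benchmarks – positive tunicamycin 10 µg/mL, negative DMSO vehicle · Doses – dose series, DMSO ≤1% final · Measured by – ATPLite 1-Step luminescence · Times – 16-18 h cell pre-culture, 24 h compound treatment, 37 °C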
In general terms: In ATP-based viability assays light output follows the ATP content of the culture.

The source made the active and inactive calls.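 The calls were made as follows: active = IC50 at or below 20 µM in the 24 hour cytotoxicity test; inactive = the rest.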

For orientation: IC50 means the concentration that inhibits the measured activity by half. Take `O=C(Nc1ccc(S(=O)(=O)c2ccccc2)cc1)c1ccc([N+](=O)[O-])o1`: the IC50 was 40400 nM (inactive). The same measure for `O=C(Nc1nc2cccc(F)c2s1)c1ccccn1`: 2350 nM. For the molecule `O=C(Nc1ccc(S(=O)(=O)N2CCC(Cl)CC2)cc1)c1ccc([N+](=O)[O-])o1`, the IC50 is 66800 nM (inactive). The same measure for `CC1(C)CCN(S(=O)(=O)c2ccc(NC(=O)c3ccc([N+](=O)[O-])o3)cc2)CC1`: 12600 nM; for `O=C(Nc1nc2c(F)ccc(F)c2s1)c1ccccn1`: 1670 nM. For `O=C(Nc1nc2cc(F)ccc2s1)c1ccccn1`, the 50% inhibitory concentration (IC50) was 1570 nM. As to `O=C(Nc1nc2ccc(F)c(F)c2s1)c1ccccn1`, the IC50 is 1420 nM.

In the case of `O=C(Nc1ccc(S(=O)(=O)N2CCCCC2)cc1)c1ccc([N+](=O)[O-])o1`, the IC50 is > 80000 nM (inactive). On to `O=C(Nc1nc2ccc(C(F)(F)F)cc2s1)c1ccccn1`, for which the IC50 was 1220 nM. On to `O=C(Nc1ccc(S(=O)(=O)N2CCC(F)CC2)cc1)c1ccc([N+](=O)[O-])o1`, for which the IC50 is 32600 nM (inactive).

Regarding `O=C(Nc1nc2cc(F)c(F)cc2s1)c1ccccn1`, the half-inhibitory concentration (IC50) was 2660 nM.

For `Cc1cc(C)c2nc(NC(=O)c3ccccn3)sc2c1`, the IC50 is 5310 nM. Consider `CC1CN(S(=O)(=O)c2ccc(NC(=O)c3ccc([N+](=O)[O-])o3)cc2)CC(C)O1` (stereo not given), for which the IC50 is 51400 nM (inactive).

With `O=C(Nc1ccc(S(=O)(=O)C2CCOCC2)cc1)c1ccc([N+](=O)[O-])o1`, the IC50 is 66300 nM (inactive). The value for `O=C(Nc1nc2ccc(F)cc2s1)c1ccccn1` was 1930 nM; that for `O=C(Nc1ccc(S(=O)(=O)N2CCOCC2)cc1)c1ccc([N+](=O)[O-])o1` was 53500 nM (inactive); that for `O=C(Nc1nc2ccc(Cl)cc2s1)c1ccccn1` was 1230 nM. The same measure for `O=C(Nc1nc2c(F)c(F)ccc2s1)c1ccccn1`: 1680 nM; for `CC1CCN(S(=O)(=O)c2ccc(NC(=O)c3ccc([N+](=O)[O-])o3)cc2)CC1`: > 80000 nM (inactive). In the case of `O=C(Nc1nc2cc(F)cc(F)c2s1)c1ccccn1`, the half-inhibitory concentration (IC50) is 1830 nM. The value for `O=C(Nc1ccc(S(=O)(=O)N2CCCC2)cc1)c1ccc([N+](=O)[O-])o1` was 25000 nM (inactive); that for `O=C(Nc1ccc(S(=O)(=O)N2CCC3(CCCCC3)CC2)cc1)c1ccc([N+](=O)[O-])o1` was 1160 nM. `O=C(Nc1nc2c(Cl)cc(Cl)cc2s1)c1ccccn1`: the IC50 was 13300 nM. The value for `O=C(Nc1nc2c(F)cc(F)cc2s1)c1ccccn1` was 1400 nM. The value for `O=C(Nc1ccc(S(=O)(=O)N2CCOCC2)cc1)c1ccc([N+](=O)[O-])s1` was > 80000 nM (inactive); that for `O=C(Nc1ccc(S(=O)(=O)N2CCC(O)CC2)cc1)c1ccc([N+](=O)[O-])o1` was 45900 nM (inactive); that for `O=C(Nc1ccc(S(=O)(=O)N2CCNCC2)cc1)c1ccc([N+](=O)[O-])o1` was > 80000 nM (inactive). In the case of `O=C(Nc1ccc(S(=O)(=O)C2CCCCC2)cc1)c1ccc([N+](=O)[O-])o1`, the IC50 was 26700 nM (inactive). Take `CC(C)(C)C1CCN(S(=O)(=O)c2ccc(NC(=O)c3ccc([N+](=O)[O-])o3)cc2)CC1`: the IC50 is 2420 nM. The same measure for `O=C(Nc1nc2c(F)cccc2s1)c1ccccn1`: 1580 nM.
